Assay results from ChEMBL document CHEMBL1671864, “First assessment in humans of the safety, tolerability, pharmacokinetics, and ex vivo pharmacodynamic antimalarial activity of the new artemisinin derivative artemisone” (Antimicrob Agents Chemother, 2008).

Assays:
[1] = Tmax in healthy human plasma at 80 mg, po administered as single immediate release tablets during 10 hrs overnight fasting state; assay type: ADME, organism-based
Outline: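 Healthy Caucasian male volunteers (n=6 active, 2 placebo, randomized), single 80 mg dose as four 20-mg tablets with 240 ml water after 10-h fast. Venous lithium-heparin plasma sampled predose and 0.25–14 h; analysed by LC/MS-MS (MRM, deuterated internal standard). Noncompartmental analysis; Tmax observed directly; MRT = AUMC/AUC with extrapolation to infinity via kel.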

[2] = tested on: Plasma; assay: (§1) Ratio of Cmax in healthy human plasma at 80 mg, po administered as four 20 mg immediate release tablets daily for 3 days during 10 hrs overnight fasting state measured after 1 day to Cmax in healthy human plasma at 80 mg, po administered as four 20 mg immediate release tablets daily for 3 days during 10 hrs overnight fasting state measured after 3 day; assay type: ADME, organism-based; conditions: in vivo
Outline: (§2)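 Healthy Caucasian men took tablets daily for 3 days with 240 ml water after 10-h fast. Plasma sampled 0.25–14 h after first and last doses, artemisone measured by LC/MS-MS. Accumulation ratio is Cmax or AUC0-∞ after last dose divided by that after first dose. Noncompartmental analysis, geometric means with 95% CI.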

[3] = Apparent volume of distribution with respect to the bioavailability in healthy human at 80 mg, po administered as four 20 mg immediate release tablets daily for 3 days during 10 hrs overnight fasting state measured after 1 day; assay type: ADME, organism-based; conditions: in vivo, read-out: Vc/F
Outline: (§3)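 Healthy Caucasian males took 40 mg (2×20-mg IR tablets) or 80 mg (4 tablets) orally daily for 3 days after a 10-h fast. Plasma parent drug was measured by LC/MS-MS from predose to 14 h after the first and third doses. Noncompartmental analysis: AUC by log-linear trapezoid extrapolated via kel, CL/F = dose/AUC, V/F = CL/F÷kel, geometric means.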

[4] = Cmax in healthy human plasma at 40 mg, po administered as two 20 mg immediate release tablets daily for 3 days during 10 hrs overnight fasting state measured after 3 day; assay type: ADME, organism-based; set-up: dose 40 mg, route oral
Outline: (§4)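 Healthy Caucasian males took tablets once daily for 3 days with 240 ml water after a 10-h fast. Heparinised blood was drawn predose and at 0.25–14 h after the first and last doses. Plasma parent drug and metabolites M1–M3 were measured by LC/MS-MS (MRM, deuterated internal standard). Noncompartmental analysis gave Cmax observed, t1/2 = 0.693/kel and MRT = AUMC/AUC. Values are geometric means.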

[5] = Half life in healthy human plasma at 30 mg, po administered as single ascending doses as solution during 10 hrs overnight fasting state; assay type: ADME, organism-based
Outline: (§5)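 Healthy Caucasian male volunteers, single oral dose with 240 ml water after a 10-h overnight fast. Heparinised venous blood was drawn predose and at 0.25–14 h. Plasma was stored frozen. Parent drug and metabolites M1–M3 were measured by LC/MS-MS (MRM, deuterated internal standard). Noncompartmental analysis gave Cmax observed, t1/2 = 0.693/kel (terminal regression) and MRT = AUMC/AUC. Values are geometric means.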

[6] = Apparent volume of distribution with respect to the bioavailability in healthy human at 80 mg, po administered as four 20 mg immediate release tablets daily for 3 days during 10 hrs overnight fasting state measured after 3 day; assay type: ADME, organism-based; conditions: in vivo, read-out: Vc/F; outline: as §3
[7] = Cmax in healthy human plasma at 20 mg, po administered as single ascending doses as solution during 10 hrs overnight fasting state; assay type: ADME, organism-based; set-up: dose 20 mg, route oral; outline: as §5
[8] = Tmax in healthy human plasma at 10 mg, po administered as single ascending doses as solution during 10 hrs overnight fasting state; assay type: ADME, organism-based
Outline: (§6)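 Healthy Caucasian male volunteers, randomized within each dose group against placebo, given a single oral solution with 240 ml water after a 10-h overnight fast. Plasma sampled predose and at 0.25–14 h, quantified by LC/MS-MS (MRM, deuterated internal standard). Tmax read directly from individual noncompartmental concentration–time data.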

[9] = tested on: Homo sapiens; assay: Toxicity in healthy human assessed as increase in alanine aminotransferase level at 80 mg, po administered daily for 3 days as four 20-mg immediate-release tablets during 10 hrs overnight fasting state measured after 24 hrs last post treatment; assay type: organism-based; conditions: in vivo
[10] = Apparent oral clearance in healthy human at 20 mg, po administered as single ascending doses as solution during 10 hrs overnight fasting state; assay type: ADME, organism-based; conditions: in vivo
Outline: (§7)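 Single ascending oral doses in healthy Caucasian men, given fasted (10-h overnight) with 240 ml water: 10, 20, 30 or 40 mg as oral solution, or 80 mg as IR tablets. Parent plasma levels by LC/MS-MS over 0.25–14 h. Noncompartmental analysis: kel by terminal-phase least-squares regression, AUC extrapolated to infinity, CL/F = dose/AUC, V/F = CL/F÷kel.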

[11] = Apparent volume of distribution with respect to the bioavailability in healthy human at 40 mg, po administered as single ascending doses as solution during 10 hrs overnight fasting state; assay type: ADME, organism-based; conditions: in vivo, read-out: Vc/F; outline: as §7
[12] = Mean residence time in healthy human at 40 mg, po administered as two 20 mg immediate release tablets daily for 3 days during 10 hrs overnight fasting state measured after 3 day; assay type: ADME, organism-based; conditions: in vivo; outline: as §4
[13] = Tmax in healthy human plasma at 20 mg, po administered as single ascending doses as solution during 10 hrs overnight fasting state; assay type: ADME, organism-based; outline: as §6
[14] = Cmax in healthy human plasma at 80 mg, po administered as four 20 mg immediate release tablets daily for 3 days during 10 hrs overnight fasting state measured after 3 day; assay type: ADME, organism-based; set-up: dose 80 mg, route oral; outline: as §4
[15] = tested on: Plasma; assay: as §1, with “AUC (0 to infinity)” for “Cmax”; assay type: ADME, organism-based; conditions: in vivo; outline: as §2
[16] = Half life in healthy human plasma at 40 mg, po administered as two 20 mg immediate release tablets daily for 3 days during 10 hrs overnight fasting state measured after 3 day; assay type: ADME, organism-based; outline: as §4
[17] = Tmax in healthy human plasma at 40 mg, po administered as two 20 mg immediate release tablets daily for 3 days during 10 hrs overnight fasting state measured after 1 day; assay type: ADME, organism-based
Outline: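 Healthy Caucasian men (8 active, 4 placebo per dose) dosed with tablets daily for 3 days after 10-h fast. Lithium-heparin plasma sampled predose and 0.25–14 h after day-1 and day-3 doses, stored frozen. Parent and M1–M3 quantified by LC/MS-MS in positive-ion MRM. Tmax taken directly from observed individual data.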

[18] = tested on: Plasma; assay: as §1, with “40” for “80”, “two” for “four”; assay type: ADME, organism-based; conditions: in vivo; outline: as §2
[19] = Tmax in healthy human plasma at 30 mg, po administered as single ascending doses as solution during 10 hrs overnight fasting state; assay type: ADME, organism-based; outline: as §6
[20] = Mean residence time in healthy human at 40 mg, po administered as two 20 mg immediate release tablets daily for 3 days during 10 hrs overnight fasting state measured after 1 day; assay type: ADME, organism-based; conditions: in vivo; outline: as §4
[21] = tested on: Homo sapiens; assay: Toxicity in healthy human assessed as occurrence of clinically relevant changes in vital signs at 80 mg, po administered daily for 3 days as four 20-mg immediate-release tablets during 10 hrs overnight fasting state; assay type: organism-based; conditions: in vivo
Outline: (§8)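 Healthy Caucasian men received single ascending doses (10–40 mg solution, 80 mg tablets) or 3-day daily tablet courses, all fasting, with randomized placebo controls. Supine blood pressure, heart rate and resting 12-lead ECG were recorded before and after dosing.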

[22] = tested on: Homo sapiens; assay: Toxicity in healthy human assessed as occurrence of changes in electrocardiogram parameters at 40 mg, po administered daily for 3 days as two 20-mg immediate-release tablets during 10 hrs overnight fasting state; assay type: organism-based; conditions: in vivo; outline: as §8

## C[C@H]1[C@H](N2CCS(=O)(=O)CC2)O[C@@H]2O[C@@]3(C)CC[C@H]4[C@H](C)CC[C@@H]1[C@@]24OO3 [ARTEMIFONE]
[1]
  Tmax: 0.875 h
[2]
  Ratio: 84%
[3]
  Vd/F: 13 L/kg
[4]
  Cmax: 95 ng/mL
[5]
  half-life: 3.14 h
[6]
  Vd/F: 13.7 L/kg
[7]
  Cmax: 57.3 ng/mL
[8]
  Tmax: 0.25 h
[9]
  Activity: Non-toxic
[10]
  CL/F: 5080 mL/min
[11]
  Vd/F: 22.2 L/kg
[12]
  MRT: 3.74 h
[13]
  Tmax: 0.5 h
[14]
  Cmax: 130 ng/mL
[15]
  Ratio: 98.3%
[16]
  half-life: 4.37 h
[17]
  Tmax: 1.5 h
[18]
  Ratio: 98.5%
[19]
  Tmax: 0.5 h
[20]
  MRT: 2.91 h
[21]
  Activity: Non-toxic
[22]
  Activity: Non-toxic
